Screens as filed in PubChem BioAssay.
FXIIa inh 1536 – inhibitors of human coagulation factor XIIa | P00748 | inhibition, % at 5 µM | purified FXIIa, Boc-QGR-AMC fluorogenic substrate, 2 h | 220,000 compounds, 0.3% hits; in the data active means inhibition above about 40%;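 further: 0% = enzyme with no compound and 100% = blank without enzyme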
FXIa inh 1536 – inhibitors of human coagulation factor XIa | 220,000 compounds, 0.14% hits | purified FXIa, Boc-Glu-Ala-Arg-AMC fluorogenic substrate | inhibition, % at 5 µM | P03951;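 active means inhibition of at least 40%; inactive means inhibition below 40%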;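 further: fluorescence of freed AMC excited at 355 nm; 0% = enzyme without compound and 100% = no enzyme blank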
Target sequence (P03951 19-387 limits assumed): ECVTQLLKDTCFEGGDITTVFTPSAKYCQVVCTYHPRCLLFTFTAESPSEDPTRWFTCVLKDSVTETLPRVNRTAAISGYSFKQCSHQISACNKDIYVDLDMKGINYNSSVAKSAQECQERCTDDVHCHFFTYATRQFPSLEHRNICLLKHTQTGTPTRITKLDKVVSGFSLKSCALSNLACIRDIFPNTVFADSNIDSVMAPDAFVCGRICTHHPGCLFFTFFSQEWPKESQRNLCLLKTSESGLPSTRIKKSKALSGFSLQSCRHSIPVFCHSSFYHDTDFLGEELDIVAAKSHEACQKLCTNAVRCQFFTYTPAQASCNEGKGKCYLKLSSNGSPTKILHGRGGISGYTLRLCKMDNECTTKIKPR
Target sequence (P03951 388-625 limits assumed): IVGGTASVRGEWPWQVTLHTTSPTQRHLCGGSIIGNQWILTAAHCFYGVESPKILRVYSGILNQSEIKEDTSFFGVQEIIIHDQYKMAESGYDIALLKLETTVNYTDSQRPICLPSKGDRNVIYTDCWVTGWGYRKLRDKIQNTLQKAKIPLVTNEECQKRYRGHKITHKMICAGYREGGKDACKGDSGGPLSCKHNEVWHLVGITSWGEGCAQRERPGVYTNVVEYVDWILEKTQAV
hK5 inh – inhibitors of human kallikrein 5; Q9Y337; recombinant hK5, fluorogenic AMC substrate cleavage; inhibition, % at 5 µM; 210,000 compounds, 0.59% hits;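 active means inhibition of 40% or more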;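 further: 0% = enzyme controls without compound and 100% = no-enzyme blanks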
thrombin 1536 – inhibitors of human thrombin; alpha-thrombin, Boc-VPR-AMC fluorogenic substrate cleavage; AID 1046; 220,000 compounds, 0.26% hits; inhibition, % at 5 µM;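 active means inhibition at or above 40%; inactive means inhibition below 40%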;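 further: 0% = enzyme with no compound and 100% = wells without enzyme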
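Assay system: human alpha-thrombin enzyme. Reagent: Boc-VPR-AMC substrate, 15 µM final. Compound dosing: one concentration per compound, 5 µM, with 0.2% DMSO. Incubation: room-temperature reaction. Technique: AMC fluorescence, 355/460 nm. Measure: % inhibition relative to enzyme controls and enzyme-free blanks.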
m-calpain inh – blocks pig calpain II enzyme activity; AID 1236; inhibition, % at 16 µM; 220,000 compounds, 0.37% hits; purified calpain II, fluorogenic peptide substrate, 30 min;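 active means inhibition above about 50%, limit read from the data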
* hit, by the source's call; i = inactive; x = no result shown; ! = repeats disagree. A selection: hits, their analogues and other compounds. The true share with any hit is near 1.4%.

SMILES	FXIIa inh 1536	FXIa inh 1536	hK5 inh	thrombin 1536	m-calpain inh
Nc1nonc1-c1noc(CCCCCN2C(=O)c3ccccc3C2=O)n1	3	-5	10	-4	51*
Nc1nc(CN2CCCCC2)cs1	-3	-1	62*	104*	9
Cc1cc(C)cc(N(CC(=O)NCc2cccnc2)S(C)(=O)=O)c1	11	3	-18	0	-12
COc1ccc(C)cc1NC(=O)COC(=O)C1CCN(C(=O)c2ccc(Cl)cc2)CC1	26	49*	28	27	20
O=C(Nc1ccc(Cl)cc1)NN1CC(=O)N(c2cccc(C(F)(F)F)c2)CC1=O	2	-2	-2	-5	-22
Clc1ccc(OCc2nnc3n2CCCCC3)c(Cl)c1	2	2	-2	-5	11
c1ccc(-c2nc(-c3nccc4ccccc34)oc2-c2ccccc2)cc1	-6	-2	-7	-9	-180
Cc1ccc(NC(=O)CN2C(=O)/C(=C3\SC(=S)N(C4CCS(=O)(=O)C4)C3=O)c3ccccc32)cc1 (centres undefined)	1	-4	2	16	67*
C/C(Cc1ccccc1)=N\NC(=O)CNC(=O)c1ccc(Cl)cc1Cl	86*	12	78*	4	15
O=C1Nc2ccc(NS(=O)(=O)c3cccs3)c3cccc1c23	20	4	-22	4	-1
CCOC(=O)C1CSc2[nH]c(=O)sc2C1c1ccccc1 (centres undefined)	-3	-9	-6	-4	20
CCOC(=O)Cc1csc(NC(=O)c2sc3nc4ccc(CC)cc4cc3c2N)n1	21	43*	91*	24	-241
Cc1ccc(CCNC(=O)CNC(=O)c2cccs2)cc1	4	-3	-2	-4	28
S=c1[nH]nc(CSCc2ccccc2Cl)n1C1CCCCC1	-8	-3	-26	-2	65*
O=C(NCCN=C1NS(=O)(=O)c2ccccc21)c1ccco1	-3	1	74*	12	14
O=[N+]([O-])c1ccc(Nc2ccccc2)nc1	15	11	-1	2	10
Cc1cc(C)cc(OCC(=O)NNC(=O)CN2C(=O)c3ccccc3C2=O)c1	3	3	54*	85*	26
O=C(CS)Nc1ccc2ccccc2c1	4	-1	-1	-7	30
CCC(=O)Nc1cc(C(C)C)c(O)cc1C	18	6	83*	18	9
CCCCOc1ccc(-c2nnn(C(C)(C)C(=O)OC)n2)cc1	-3	-11	140*	2	-18
Cc1ccc(N/N=C(\C#N)C(=N)N2CCCCCC2)cc1	4	-1	-12	3	43
Cc1ccc(-n2c(-c3ccncc3)n[nH]c2=S)c(C)c1	2	-5	x	-5	10
O=C1CC(c2cccs2)c2cc3c(cc2N1)OCO3 (centres undefined)	17	1	46*	0	-3
Cc1oc(-c2ccccc2Cl)nc1CN1CCCN(C(=O)c2ccco2)CC1	3	-3	-6	-13	-22
COc1cccc(NC(=S)Nc2ccc(Br)cc2Cl)c1	41*	36	39	51*	29
SMILES	FXIIa inh 1536	FXIa inh 1536	hK5 inh	thrombin 1536	m-calpain inh
CC(=O)C1=C(C)NC(C)=C(C(C)=O)C1c1cccs1	2	27	79*	14	-34
CCOC(=O)N1CCN(C(=O)c2ccc(NS(C)(=O)=O)cc2)CC1	-4	-3	-16	-14	50*
COc1ccc2nc(N3CCCCC3)c(/C=C3\SC(=S)NC3=O)cc2c1	22	2	1	-6	27
CC(=O)NC(c1ccc(F)cc1)c1cccnc1 (centres undefined)	12	6	49*	10	24
CCOC(=O)c1c(NC(=O)Cn2ccsc2=N)sc(C)c1C	4	5	-8	-5	11
Cc1ccc(NC2OC(CO)C(O)C2O)cc1[N+](=O)[O-] (centres undefined)	19	11	-4	1	85*
Cc1nc(SCc2ccccc2)c2ccsc2n1	57*	29	56*	20	22
c1ccc(COC(CN2CCCCCC2)CN2CCCCCC2)cc1	7	-1	2	-4	-8
COc1ccc(N2CCN(c3ccc(NC(=O)C4CCCCC4)cc3C#N)CC2)cc1	7	0	3	-2	-31
COc1ccc(CSc2n[nH]c(C)n2)cc1[N+](=O)[O-]	11	-3	48*	24	23
